ChEMBL document CHEMBL4196006, “Aryl thiosemicarbazones for the treatment of trypanosomatidic infections” (Eur J Med Chem, 2018)
The source made the active and inactive calls. The rule behind the calls is not given here.

Experiments:
Trypanosoma brucei [1] = experiment: Potentiation of methotrexate-induced antitrypanosomal activity against Trypanosoma brucei Lister 427 bloodstream form at 10 uM after 72 hrs by resazurin dye-based assay relative to control; format: functional
[2] = Cytotoxicity against human U2OS cells assessed as viable cells at 50 uM after 72 hrs by MTT assay relative to control; format: cell-based; details: read-out: Activity
CYP1A2 = molecular target: T1, CYP1A2 (Homo sapiens, UniProt P05177); experiment: Inhibition of human microsomal CYP1A2 expressed in baculovirus infected BTI-TN-5B1-4 cells at 10 uM incubated for 30 mins by luciferase assay relative to control; format: ADME
T1 sequence (P05177 whole entry): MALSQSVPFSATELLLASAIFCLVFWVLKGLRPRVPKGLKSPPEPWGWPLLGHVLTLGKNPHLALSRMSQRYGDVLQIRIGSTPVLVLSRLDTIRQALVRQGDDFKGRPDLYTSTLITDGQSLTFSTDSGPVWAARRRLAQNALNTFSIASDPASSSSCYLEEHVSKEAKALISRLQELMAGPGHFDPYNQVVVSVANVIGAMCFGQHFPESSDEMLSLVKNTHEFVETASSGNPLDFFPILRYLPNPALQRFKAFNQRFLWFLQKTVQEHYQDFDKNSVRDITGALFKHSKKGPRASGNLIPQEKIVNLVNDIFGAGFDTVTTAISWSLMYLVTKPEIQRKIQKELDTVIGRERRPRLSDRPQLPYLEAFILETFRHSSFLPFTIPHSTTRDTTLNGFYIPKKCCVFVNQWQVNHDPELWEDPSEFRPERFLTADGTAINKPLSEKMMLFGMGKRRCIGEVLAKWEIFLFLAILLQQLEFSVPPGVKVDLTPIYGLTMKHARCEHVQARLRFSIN
Summary of the method: (§1)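 CYP1A2, 2C9, 2C19, 2D6 and 3A4 in microsomes from baculovirus-infected insect cells, each with a P450-Glo luminogenic substrate. Inhibition read as loss of light; single-point at 10 μM, triplicate.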

CYP2C9 = CYP2C9 (Homo sapiens, UniProt P11712); experiment: Inhibition of human microsomal CYP2C9 expressed in baculovirus infected BTI-TN-5B1-4 cells at 10 uM incubated for 30 mins by luciferase assay relative to control; format: ADME; summary of the method: as §1
CYP2C9, sequence (P11712 whole entry): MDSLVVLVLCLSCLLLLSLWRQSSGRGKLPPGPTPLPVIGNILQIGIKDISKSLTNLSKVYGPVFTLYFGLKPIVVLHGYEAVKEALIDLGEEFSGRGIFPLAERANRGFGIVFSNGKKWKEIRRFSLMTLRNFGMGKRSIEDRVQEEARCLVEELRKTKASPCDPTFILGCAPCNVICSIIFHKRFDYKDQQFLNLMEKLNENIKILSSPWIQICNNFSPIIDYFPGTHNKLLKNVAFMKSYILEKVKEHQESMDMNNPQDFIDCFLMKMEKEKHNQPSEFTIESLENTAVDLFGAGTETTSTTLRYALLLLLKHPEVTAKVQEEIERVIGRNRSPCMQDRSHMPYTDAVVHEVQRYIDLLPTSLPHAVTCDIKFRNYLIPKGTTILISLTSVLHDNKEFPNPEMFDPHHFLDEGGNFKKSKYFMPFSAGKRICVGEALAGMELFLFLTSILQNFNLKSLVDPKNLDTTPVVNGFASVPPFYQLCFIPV

CYP2C19 = CYP2C19 (Homo sapiens, UniProt P33261); experiment: Inhibition of human microsomal CYP2C19 expressed in baculovirus infected BTI-TN-5B1-4 cells at 10 uM incubated for 30 mins by luciferase assay relative to control; format: ADME; summary of the method: as §1
CYP2C19, sequence (P33261 whole entry): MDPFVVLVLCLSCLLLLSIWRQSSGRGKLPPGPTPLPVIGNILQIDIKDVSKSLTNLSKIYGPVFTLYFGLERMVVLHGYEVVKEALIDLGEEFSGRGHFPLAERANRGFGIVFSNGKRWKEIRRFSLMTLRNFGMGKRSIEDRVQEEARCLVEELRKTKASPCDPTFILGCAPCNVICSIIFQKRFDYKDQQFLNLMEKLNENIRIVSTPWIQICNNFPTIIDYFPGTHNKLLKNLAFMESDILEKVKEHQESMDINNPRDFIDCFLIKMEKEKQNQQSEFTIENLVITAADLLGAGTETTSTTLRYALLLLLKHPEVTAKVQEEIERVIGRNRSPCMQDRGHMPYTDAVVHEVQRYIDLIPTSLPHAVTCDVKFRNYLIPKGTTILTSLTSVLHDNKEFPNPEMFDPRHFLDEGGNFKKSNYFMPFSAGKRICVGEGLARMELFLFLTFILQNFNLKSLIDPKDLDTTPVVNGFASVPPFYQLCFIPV

Trypanosoma brucei [3] = experiment: Potentiation of methotrexate-induced antitrypanosomal activity against Trypanosoma brucei Lister 427 bloodstream form at 10 uM after 72 hrs by resazurin dye-based assay; format: functional
[4] = Cytotoxicity against human A549 cells assessed as growth inhibition at 10 uM after 48 hrs by CellTiter-Glo assay relative to control; values are per cent of control; details: A549 cells
CYP2D6 = CYP2D6 (Homo sapiens, UniProt P10635); experiment: Inhibition of human microsomal CYP2D6 expressed in baculovirus infected BTI-TN-5B1-4 cells at 10 uM incubated for 30 mins by luciferase assay relative to control; format: ADME; summary of the method: as §1
CYP2D6, sequence (P10635 whole entry): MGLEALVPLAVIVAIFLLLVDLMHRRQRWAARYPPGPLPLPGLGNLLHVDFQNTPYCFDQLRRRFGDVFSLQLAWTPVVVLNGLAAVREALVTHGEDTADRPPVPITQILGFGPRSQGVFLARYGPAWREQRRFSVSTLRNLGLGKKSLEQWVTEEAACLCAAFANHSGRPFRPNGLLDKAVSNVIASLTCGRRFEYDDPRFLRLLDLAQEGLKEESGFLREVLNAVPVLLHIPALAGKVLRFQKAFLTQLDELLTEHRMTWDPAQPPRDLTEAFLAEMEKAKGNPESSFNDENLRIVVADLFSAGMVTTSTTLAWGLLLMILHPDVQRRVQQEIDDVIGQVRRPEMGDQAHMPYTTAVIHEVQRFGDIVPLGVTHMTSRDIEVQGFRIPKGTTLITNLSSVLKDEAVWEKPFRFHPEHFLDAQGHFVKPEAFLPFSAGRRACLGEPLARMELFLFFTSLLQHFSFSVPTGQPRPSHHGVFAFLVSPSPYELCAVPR

CYP3A4 = CYP3A4 (Homo sapiens, UniProt P08684); experiment: Inhibition of human microsomal CYP3A4 expressed in baculovirus infected BTI-TN-5B1-4 cells at 10 uM incubated for 30 mins by luciferase assay relative to control; format: ADME; summary of the method: as §1
CYP3A4, sequence (P08684 whole entry): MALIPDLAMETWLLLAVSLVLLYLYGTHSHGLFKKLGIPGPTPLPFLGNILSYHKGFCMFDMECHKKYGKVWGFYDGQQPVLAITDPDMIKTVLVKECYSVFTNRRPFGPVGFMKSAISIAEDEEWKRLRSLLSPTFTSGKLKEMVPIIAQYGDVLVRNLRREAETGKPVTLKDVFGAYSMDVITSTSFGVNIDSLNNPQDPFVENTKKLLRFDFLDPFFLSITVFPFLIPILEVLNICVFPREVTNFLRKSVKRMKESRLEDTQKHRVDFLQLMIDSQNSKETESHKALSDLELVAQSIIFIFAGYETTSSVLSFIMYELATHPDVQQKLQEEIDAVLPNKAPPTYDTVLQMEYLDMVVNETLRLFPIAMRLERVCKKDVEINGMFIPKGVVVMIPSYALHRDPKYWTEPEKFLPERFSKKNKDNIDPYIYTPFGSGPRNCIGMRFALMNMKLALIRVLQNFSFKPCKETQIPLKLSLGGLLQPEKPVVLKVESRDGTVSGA

Trypanosoma cruzi = experiment: Antitrypanosomal activity against Trypanosoma cruzi amastigote form infected in human U2OS cells assessed as parasite growth inhibition at 50 uM after 72 hrs relative to control; format: functional; details: read-out: GI
Summary of the method: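 U2OS monolayers grown for 24 h, then infected with tissue-derived trypomastigotes of T. cruzi Y strain. Compounds were added 24 h after infection at 50 μM (single-point) or in dose-response, with 72 h exposure. Plates were fixed, stained and analysed by high-content imaging; activity was normalized to infected and non-infected controls. Means of at least two experiments; benznidazole as reference.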

[5] = Cytotoxicity against human 786-O cells assessed as inhibition of mitochondrial viability at 10 uM after 6 hrs by CMXRos staining based assay relative to control; format: cell-based, 786-0; details: read-out: INH
Summary of the method: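 Mitochondrial toxicity monitored by MitoTracker Red CMXRos uptake and high-content imaging; compound at 10 μM, triplicate.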

Trypanosoma brucei [6] = experiment: Antitrypanosomal activity against Trypanosoma brucei Lister 427 bloodstream form assessed as parasite growth inhibition at 50 uM after 72 hrs by SYBR Green assay relative to control; format: functional
Leishmania infantum = experiment: Antileishmanial activity against Leishmania infantum amastigote form assessed as parasite growth inhibition at 50 uM after 72 hrs by steady-Glo reagent based assay relative to control; format: functional; details: read-out: GI
Summary of the method: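 Intramacrophage L. infantum amastigotes in THP-1-derived macrophages, tested at 50 μM or in dose-response. Plates held 72 h at 37 °C, 5% CO2. Medium was replaced by PBS, macrophages lysed, and parasites read by Steady-Glo luminescence. High-content imaging gave host cell number, infection ratio (infected/total cells) and parasites per infected cell. Values are means of at least two independent experiments.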

WI-38 = experiment: Cytotoxicity against human WI38 cells assessed as growth inhibition at 10 uM after 48 hrs by CellTiter-Glo assay relative to control; values are per cent of control; details: wi-38, 48 h, 10 µM
[7] = Cytotoxicity against human THP1 cells assessed as viable cells at 100 uM after 72 hrs by MTT assay relative to control; format: cell-based, THP-1; details: read-out: Activity
Summary of the method: (§2)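 THP-1-derived macrophages exposed to compounds for 72 h, tested at 100 μM or in dose-response; viability read by MTT colorimetric assay.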

hERG (KCNH2) = hERG (KCNH2) (Homo sapiens, UniProt Q12809); experiment: Inhibition of human ERG at 10 uM incubated for 2 hrs by fluorescence polarisation assay relative to control
hERG (KCNH2), sequence (Q12809 whole entry): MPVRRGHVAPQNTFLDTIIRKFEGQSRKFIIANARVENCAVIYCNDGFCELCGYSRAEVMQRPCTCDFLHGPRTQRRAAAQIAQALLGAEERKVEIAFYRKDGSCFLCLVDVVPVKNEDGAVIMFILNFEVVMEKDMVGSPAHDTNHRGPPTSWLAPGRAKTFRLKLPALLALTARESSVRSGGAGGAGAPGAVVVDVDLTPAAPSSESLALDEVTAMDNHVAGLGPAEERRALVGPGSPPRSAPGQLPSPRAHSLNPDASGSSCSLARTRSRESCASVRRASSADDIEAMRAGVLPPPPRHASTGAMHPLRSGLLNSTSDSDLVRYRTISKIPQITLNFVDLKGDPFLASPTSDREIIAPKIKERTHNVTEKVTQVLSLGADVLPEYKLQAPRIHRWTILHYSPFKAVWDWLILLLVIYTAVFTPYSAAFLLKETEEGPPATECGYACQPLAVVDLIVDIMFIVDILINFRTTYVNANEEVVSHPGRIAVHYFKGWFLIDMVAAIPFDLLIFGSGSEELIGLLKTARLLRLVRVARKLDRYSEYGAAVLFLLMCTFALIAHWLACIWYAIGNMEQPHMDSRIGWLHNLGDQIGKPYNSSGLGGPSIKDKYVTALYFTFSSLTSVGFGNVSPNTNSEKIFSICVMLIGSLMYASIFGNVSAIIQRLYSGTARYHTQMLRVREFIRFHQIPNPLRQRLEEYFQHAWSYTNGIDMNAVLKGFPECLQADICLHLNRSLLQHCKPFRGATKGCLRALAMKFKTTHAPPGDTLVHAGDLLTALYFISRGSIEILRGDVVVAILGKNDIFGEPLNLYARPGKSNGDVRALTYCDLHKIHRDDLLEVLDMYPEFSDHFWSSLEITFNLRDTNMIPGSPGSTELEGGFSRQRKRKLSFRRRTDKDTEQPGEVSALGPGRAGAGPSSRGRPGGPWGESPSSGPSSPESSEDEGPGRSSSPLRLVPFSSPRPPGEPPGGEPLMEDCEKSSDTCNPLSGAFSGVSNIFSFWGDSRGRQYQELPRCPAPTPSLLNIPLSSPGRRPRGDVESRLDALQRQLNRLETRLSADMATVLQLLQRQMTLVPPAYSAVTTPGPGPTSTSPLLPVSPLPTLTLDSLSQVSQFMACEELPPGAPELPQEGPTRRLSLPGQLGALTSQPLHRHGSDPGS

[8] = molecular target: T2, Pteridine reductase 1 (Leishmania major) (UniProt Q01782); experiment: Inhibition of Leishmania major PTR1 at 50 uM using H2B as substrate in presence of NADPH by photometric analysis relative to control
T2 sequence (whole entry): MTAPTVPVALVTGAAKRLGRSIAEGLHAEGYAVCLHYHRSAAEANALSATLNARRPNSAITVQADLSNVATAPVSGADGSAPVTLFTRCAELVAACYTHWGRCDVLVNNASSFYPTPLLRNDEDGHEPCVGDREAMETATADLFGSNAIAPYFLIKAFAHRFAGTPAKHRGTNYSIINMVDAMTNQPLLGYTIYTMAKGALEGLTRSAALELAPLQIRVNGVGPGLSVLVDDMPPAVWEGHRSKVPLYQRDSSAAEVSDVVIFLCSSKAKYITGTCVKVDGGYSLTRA

Trypanosoma brucei [9] = experiment: Antitrypanosomal activity against Trypanosoma brucei Lister 427 bloodstream form at 10 uM after 72 hrs by resazurin dye-based assay relative to control; format: functional
[10] = molecular target: T3, Pteridine reductase, putative (Trypanosoma brucei) (UniProt Q581W1); experiment: Inhibition of Trypanosoma brucei PTR1 at 50 uM using H2B as substrate in presence of NADPH by photometric analysis relative to control
T3 sequence (whole entry): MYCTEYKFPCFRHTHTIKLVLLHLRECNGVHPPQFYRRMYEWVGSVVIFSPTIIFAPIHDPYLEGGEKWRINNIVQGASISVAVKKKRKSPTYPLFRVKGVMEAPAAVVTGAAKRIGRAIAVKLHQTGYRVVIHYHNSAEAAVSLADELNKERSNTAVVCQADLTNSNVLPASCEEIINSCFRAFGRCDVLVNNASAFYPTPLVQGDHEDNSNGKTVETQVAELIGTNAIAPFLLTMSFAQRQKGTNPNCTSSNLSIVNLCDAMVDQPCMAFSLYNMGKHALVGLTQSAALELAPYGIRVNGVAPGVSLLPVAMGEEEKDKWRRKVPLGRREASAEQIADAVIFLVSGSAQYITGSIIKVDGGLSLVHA

Aurora kinase B = Aurora kinase B (Homo sapiens, UniProt Q96GD4); experiment: Inhibition of recombinant full-length human aurora B kinase expressed in baculovirus system at 10 uM using MBP as substrate incubated for 45 mins by ADP-glo kinase assay; details: probe MBP
Aurora kinase B, sequence (Q96GD4 whole entry): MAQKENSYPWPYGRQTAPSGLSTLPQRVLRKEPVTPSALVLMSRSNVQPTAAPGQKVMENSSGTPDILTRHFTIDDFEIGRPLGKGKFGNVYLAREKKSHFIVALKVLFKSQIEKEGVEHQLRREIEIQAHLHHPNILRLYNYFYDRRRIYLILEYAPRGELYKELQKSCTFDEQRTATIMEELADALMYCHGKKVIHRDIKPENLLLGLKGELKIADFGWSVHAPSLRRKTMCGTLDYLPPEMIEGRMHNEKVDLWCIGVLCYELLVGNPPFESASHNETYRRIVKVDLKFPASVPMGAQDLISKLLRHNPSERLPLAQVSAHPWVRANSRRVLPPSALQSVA
Summary of the method: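 Aurora B activity measured as ADP formation via coupled luciferase ADP-Glo luminescence; single-point at 10 μM, triplicate.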

[11] = Cytotoxicity against human THP1 cells assessed as decrease in viable cells after 72 hrs by MTT assay; format: cell-based, THP-1; details: THP1 cells; summary of the method: as §2
Trypanosoma brucei [12] = experiment: Antitrypanosomal activity against Trypanosoma brucei Lister 427 bloodstream form at 4 uM after 72 hrs by resazurin dye-based assay relative to control; format: functional
A549 = experiment: Cytotoxicity against human A549 cells assessed as growth inhibition at 10 uM after 48 hrs by CellTiter-Glo assay relative to control; values are per cent of control; details: a549, 48 h, 10 µM
[13] = Cytotoxicity against human WI38 cells assessed as growth inhibition at 10 uM after 48 hrs by CellTiter-Glo assay relative to control; values are per cent of control; details: WI38 cells

Row | inhibition at 0.5 h, 10 µM (CYP1A2) [%] | inhibition at 0.5 h, 10 µM (CYP2C9) [%] | inhibition at 0.5 h, 10 µM (CYP2C19) [%] | inhibition at 0.5 h, 10 µM (CYP2D6) [%] | inhibition at 0.5 h, 10 µM (CYP3A4) [%] | inhibition [8] [%] | inhibition [10] | inhibition at 0.75 h, 10 µM (Aurora kinase B) [%] | SMILES | Activity (Trypanosoma brucei [1]) [%] | viability at 72 h, 50 µM [2] [%] | PF (Trypanosoma brucei [3]) | inhibition of growth at 50 µM (Trypanosoma cruzi) [%] | cytotoxicity at 6 h, 10 µM [5] [%] | inhibition of growth at 50 µM (Leishmania infantum) [%] | viability at 72 h, 100 µM [7] [%] | inhibition at 2 h, 10 µM (hERG (KCNH2)) [%] | Activity (Trypanosoma brucei [9]) [%] | further results
1 | 98.4 | 10 | 21.7 | 57.9 | 22.8 | 5.85 | inactive | 0.89 | CN(C)c1ccc(/C=N/N=C(/N)S)c2ccccc12 | 63.83 | 99.5 | 1.27 | 8.05 | -1.7 | 58.3 | 9.31 | 43 | 26.17 | cell growth (% of control) at 48 h, 10 µM [4]: 122%; inhibition of growth at 50 µM (Trypanosoma brucei [6]; Lister 427, 72 h, read-out: GI): 6.33%; cell growth (% of control) (WI-38): 162.08%
2 | – | – | – | – | – | – | – | – | N=C(N)c1ccc(OCCCCCOc2ccc(C(=N)N)cc2)cc1 [PENTAMIDINE] | – | – | – | – | – | – | – | – | – | CC50 at 72 h [11]: 10 µM
3 | – | – | – | – | – | – | – | – | CN(Cc1cnc2nc(N)nc(N)c2n1)c1ccc(C(=O)N[C@@H](CCC(=O)O)C(=O)O)cc1 [METHOTREXATE] | – | – | – | – | – | – | – | – | – | Activity (Trypanosoma brucei [12]): 24.25%
4 | 61.6 | -4.92 | -40.6 | -2.93 | -13.9 | 10.6 | 14.8% | -22.8 | NC(=S)N/N=C/c1ccccc1[N+](=O)[O-] | 29.17 | 20.4 | 1.13 | 27.4 | -3.98 | 30.6 | 59.7 | -1.03 | 1.5 | cell growth (% of control) (A549): 158.95%; growth inhibition (GI) (Trypanosoma brucei [6]): inactive; cell growth (% of control) at 48 h, 10 µM [13]: 120%
